# Reference: ChEMBL document CHEMBL1134549, “Original 2-alkylamino-6-halogenoquinazolin-4(3H)-ones and K(ATP) channel activity” (J Med Chem, 2001)
# pIC50: −log10 of the molar value.
# Species on record: Rattus norvegicus
# Test: Myorelaxant activity as percentage residual contractile activity in rat uterus at 10 uM concentration.
# Type: functional
# In short: (§1)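 Uterus from fed Wistar rats (150–200 g) pretreated the day before with diethylstilboestrol dipropionate i.m. Tissue superfused at 37 °C. Contractions induced by 20 mU oxytocin injections at 10 min intervals, scored as AUC. Baseline (100%) is the mean of the last three constant responses. Each drug concentration tested with at least three injections; mean AUC expressed as percent of the drug-free response.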
row,Compound,Activity [%]
1,Oc1nc(NCc2ccccc2)nc2ccc(Cl)cc12,94.8
2,C[C@@H](Nc1nc(O)c2cc(Cl)ccc2n1)C1CCCCC1,108
3,CC(C)Nc1nc(O)c2cc(Cl)ccc2n1,78.7
4,CC1=Nc2ccc(Cl)cc2S(=O)(=O)N1 [DIAZOXIDE],93.8
5,CC(C)Nc1nc(O)c2cc(I)ccc2n1,77.6
6,Oc1nc(NCc2ccccc2)nc2ccc(Br)cc12,76.8
7,C[C@@H](Nc1nc(O)c2cc(Cl)ccc2n1)c1ccccc1,120
8,Oc1nc(NCc2ccccc2)nc2ccccc12,97.2
9,Oc1nc(NCc2ccccc2)nc2ccc(I)cc12,106
10,Oc1nc(NCC2CCCCC2)nc2ccc(Cl)cc12,86
11,Oc1nc(NCC2CCCCC2)nc2ccc(I)cc12,96.8
12,C[C@H](Nc1nc(O)c2cc(Cl)ccc2n1)C1CCCCC1,102
13,C[C@H](Nc1nc(O)c2cc(Cl)ccc2n1)c1ccccc1,92.4
14,CC(N/C(=N\C#N)Nc1ccncc1)C(C)(C)C (configuration not stated) [PINACIDIL ANHYDROUS],58.1

# Tested on: not listed separately
# Test: Myorelaxant activity in rat aorta with 1 uM glibenclamide and 30 mM KCL
# Type: functional, tissue-based
# In short: (§2)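 Endothelium-denuded transverse aortic rings (3–4 mm) from fed Wistar rats (250–300 g) held under 2 g tension in Krebs-bicarbonate at 37 °C, 95% O2/5% CO2. After 60 min equilibration, contracted with 30 mM or 80 mM KCl; drugs added cumulatively to maximal relaxation, with or without glibenclamide throughout (1 or 10 μM).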
row,Compound,pIC50
1,C[C@@H](Nc1nc(O)c2cc(Cl)ccc2n1)C1CCCCC1,< 4.52
2,CC1=Nc2ccc(Cl)cc2S(=O)(=O)N1 [DIAZOXIDE],4.07
3,CC(C)Nc1nc(O)c2cc(I)ccc2n1,4.43
4,CC(N/C(=N\C#N)Nc1ccncc1)C(C)(C)C (configuration not stated) [PINACIDIL ANHYDROUS],4.98

# Species on record: Rattus norvegicus
# Test: In vitro percentage residual insulin secretion at 50 uM dose from rat pancreatic islets incubated in the presence of 16.7 mM glucose.
# Type: functional
# In short: (§3)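 Islets from fed Wistar rats (180–220 g), groups of 10, preincubated 30 min at 37 °C in salt medium with 2.8 mM glucose and 0.5% dialyzed albumin under O2/CO2. Then incubated 90 min at 37 °C with 16.7 mM glucose plus drug. Insulin measured by radioimmunoassay against a rat insulin standard; reported as percentage residual release.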
row,Compound,Secretion [%]
1,CC(C)C(C)Nc1nc(O)c2cc(I)ccc2n1 (configuration not stated),30.6
2,CC(C)C(C)NC1=NS(=O)(=O)c2cnccc2N1 (configuration not stated),7.1
3,Oc1nc(NCc2ccccc2)nc2ccc(Cl)cc12,82.5
4,CCC(C)Nc1nc(O)c2cc(I)ccc2n1 (configuration not stated),11.2
5,CC(C)Nc1nc(O)c2ccccc2n1,45.6
6,C[C@@H](Nc1nc(O)c2cc(Cl)ccc2n1)C1CCCCC1,16.5
7,CC(C)Nc1nc(O)c2cc(Cl)ccc2n1,6.6
8,CC1=Nc2ccc(Cl)cc2S(=O)(=O)N1 [DIAZOXIDE],28.8
9,CC(C)Nc1nc(O)c2cc(I)ccc2n1,12.2
10,Oc1nc(NCc2ccccc2)nc2ccc(Br)cc12,75.7
11,CCC(C)Nc1nc(O)c2cc(Cl)ccc2n1 (configuration not stated),6
12,CC(Nc1nc(O)c2ccccc2n1)C(C)(C)C (configuration not stated),50.9
13,C[C@@H](Nc1nc(O)c2cc(Cl)ccc2n1)c1ccccc1,35
14,Oc1nc(NCc2ccccc2)nc2ccccc12,61.8
15,Oc1nc(NCc2ccccc2)nc2ccc(I)cc12,82.8
16,Oc1nc(NCC2CCCCC2)nc2ccc(Cl)cc12,26.5
17,Oc1nc(NCC2CCCCC2)nc2ccc(I)cc12,10
18,C[C@H](Nc1nc(O)c2cc(Cl)ccc2n1)C1CCCCC1,8.9
19,CC(C)C(C)Nc1nc(O)c2cc(Cl)ccc2n1 (configuration not stated),10.2
20,C[C@H](Nc1nc(O)c2cc(Cl)ccc2n1)c1ccccc1,12.9
21,CC(N/C(=N\C#N)Nc1ccncc1)C(C)(C)C (configuration not stated) [PINACIDIL ANHYDROUS],92.1

# Species on record: Rattus norvegicus
# Test: In vitro inhibition of 30 mM KCl-induced contraction of rat aorta rings.
# Type: functional
row,Compound,pIC50
1,CC(C)C(C)Nc1nc(O)c2cc(I)ccc2n1 (configuration not stated),5.39
2,CC(C)C(C)NC1=NS(=O)(=O)c2cnccc2N1 (configuration not stated),3.81
3,CCC(C)Nc1nc(O)c2cc(I)ccc2n1 (configuration not stated),5.05
4,CC(C)Nc1nc(O)c2ccccc2n1,4.17
5,C[C@@H](Nc1nc(O)c2cc(Cl)ccc2n1)C1CCCCC1,5.25
6,CC(C)Nc1nc(O)c2cc(Cl)ccc2n1,4.76
7,CC1=Nc2ccc(Cl)cc2S(=O)(=O)N1 [DIAZOXIDE],4.71
8,CC(C)Nc1nc(O)c2cc(I)ccc2n1,4.92
9,Oc1nc(NCc2ccccc2)nc2ccc(Br)cc12,5.12
10,CCC(C)Nc1nc(O)c2cc(Cl)ccc2n1 (configuration not stated),4.86
11,CC(Nc1nc(O)c2ccccc2n1)C(C)(C)C (configuration not stated),4.91
12,C[C@@H](Nc1nc(O)c2cc(Cl)ccc2n1)c1ccccc1,5.55
13,Oc1nc(NCc2ccccc2)nc2ccccc12,4.36
14,Oc1nc(NCc2ccccc2)nc2ccc(I)cc12,5.85
15,Oc1nc(NCC2CCCCC2)nc2ccc(Cl)cc12,5.66
16,Oc1nc(NCC2CCCCC2)nc2ccc(I)cc12,5.41
17,C[C@H](Nc1nc(O)c2cc(Cl)ccc2n1)C1CCCCC1,5.68
18,CC(C)C(C)Nc1nc(O)c2cc(Cl)ccc2n1 (configuration not stated),4.79
19,C[C@H](Nc1nc(O)c2cc(Cl)ccc2n1)c1ccccc1,5.77
20,CC(N/C(=N\C#N)Nc1ccncc1)C(C)(C)C (configuration not stated) [PINACIDIL ANHYDROUS],6.30

# Species on record: Rattus norvegicus
# Test: Myorelaxant activity as percentage residual contractile activity in rat uterus at 50 uM concentration.
# Type: functional
# In short: as §1
row,Compound,Activity [%]
1,Oc1nc(NCc2ccccc2)nc2ccc(Cl)cc12,98.1
2,C[C@@H](Nc1nc(O)c2cc(Cl)ccc2n1)C1CCCCC1,90.7
3,CC(C)Nc1nc(O)c2cc(Cl)ccc2n1,61
4,CC1=Nc2ccc(Cl)cc2S(=O)(=O)N1 [DIAZOXIDE],76.3
5,CC(C)Nc1nc(O)c2cc(I)ccc2n1,41
6,Oc1nc(NCc2ccccc2)nc2ccc(Br)cc12,76.6
7,C[C@@H](Nc1nc(O)c2cc(Cl)ccc2n1)c1ccccc1,46.5
8,Oc1nc(NCc2ccccc2)nc2ccccc12,47.4
9,Oc1nc(NCc2ccccc2)nc2ccc(I)cc12,106
10,Oc1nc(NCC2CCCCC2)nc2ccc(Cl)cc12,80.3
11,Oc1nc(NCC2CCCCC2)nc2ccc(I)cc12,97.9
12,C[C@H](Nc1nc(O)c2cc(Cl)ccc2n1)C1CCCCC1,66.5
13,C[C@H](Nc1nc(O)c2cc(Cl)ccc2n1)c1ccccc1,44.9
14,CC(N/C(=N\C#N)Nc1ccncc1)C(C)(C)C (configuration not stated) [PINACIDIL ANHYDROUS],35.5

# Species on record: Cavia porcellus
# Test: In vitro inhibition electrically stimulated guinea pig ileum segment contraction.
# Type: functional
# In short: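 Coaxial electrical stimulation with rectangular pulses (0.5 ms, 0.1 Hz, 5–25 V); isometric contraction recording. Drugs added at increasing concentrations until maximal effect.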
row,Compound,pIC50
1,CC(C)C(C)Nc1nc(O)c2cc(I)ccc2n1 (configuration not stated),4.52
2,CC(C)C(C)NC1=NS(=O)(=O)c2cnccc2N1 (configuration not stated),< 3.52
3,Oc1nc(NCc2ccccc2)nc2ccc(Cl)cc12,4.88
4,CCC(C)Nc1nc(O)c2cc(I)ccc2n1 (configuration not stated),4.63
5,C[C@@H](Nc1nc(O)c2cc(Cl)ccc2n1)C1CCCCC1,5.09
6,CC(C)Nc1nc(O)c2cc(Cl)ccc2n1,4.13
7,CC1=Nc2ccc(Cl)cc2S(=O)(=O)N1 [DIAZOXIDE],< 3.52
8,CC(C)Nc1nc(O)c2cc(I)ccc2n1,4.36
9,CCC(C)Nc1nc(O)c2cc(Cl)ccc2n1 (configuration not stated),4.35
10,C[C@@H](Nc1nc(O)c2cc(Cl)ccc2n1)c1ccccc1,4.69
11,Oc1nc(NCc2ccccc2)nc2ccc(I)cc12,5.06
12,Oc1nc(NCC2CCCCC2)nc2ccc(Cl)cc12,4.62
13,Oc1nc(NCC2CCCCC2)nc2ccc(I)cc12,4.59
14,C[C@H](Nc1nc(O)c2cc(Cl)ccc2n1)C1CCCCC1,4.82
15,CC(C)C(C)Nc1nc(O)c2cc(Cl)ccc2n1 (configuration not stated),4.23
16,C[C@H](Nc1nc(O)c2cc(Cl)ccc2n1)c1ccccc1,4.88
17,CC(N/C(=N\C#N)Nc1ccncc1)C(C)(C)C (configuration not stated) [PINACIDIL ANHYDROUS],5.04

# Tested on: not listed separately
# Test: Myorelaxant activity in rat aorta with 10 uM glibenclamide and 30 mM KCL
# Type: functional, tissue-based
# In short: as §2
row,Compound,pIC50
1,C[C@@H](Nc1nc(O)c2cc(Cl)ccc2n1)C1CCCCC1,< 4.52
2,CC1=Nc2ccc(Cl)cc2S(=O)(=O)N1 [DIAZOXIDE],3.79
3,CC(C)Nc1nc(O)c2cc(I)ccc2n1,4.33
4,CC(N/C(=N\C#N)Nc1ccncc1)C(C)(C)C (configuration not stated) [PINACIDIL ANHYDROUS],4.37

# Species on record: Rattus norvegicus
# Test: Percentage residual insulin secretion at 10 uM dose from pancreatic islets incubated in the presence of 16.7 mM glucose
# Type: functional
# In short: as §3
row,Compound,Secretion [%]
1,CC(C)C(C)Nc1nc(O)c2cc(I)ccc2n1 (configuration not stated),87.7
2,CC(C)C(C)NC1=NS(=O)(=O)c2cnccc2N1 (configuration not stated),26.8
3,CCC(C)Nc1nc(O)c2cc(I)ccc2n1 (configuration not stated),77.5
4,C[C@@H](Nc1nc(O)c2cc(Cl)ccc2n1)C1CCCCC1,62.1
5,CC(C)Nc1nc(O)c2cc(Cl)ccc2n1,55.1
6,CC1=Nc2ccc(Cl)cc2S(=O)(=O)N1 [DIAZOXIDE],70
7,CC(C)Nc1nc(O)c2cc(I)ccc2n1,90.9
8,CCC(C)Nc1nc(O)c2cc(Cl)ccc2n1 (configuration not stated),53.2
9,Oc1nc(NCC2CCCCC2)nc2ccc(Cl)cc12,90.1
10,Oc1nc(NCC2CCCCC2)nc2ccc(I)cc12,65.4
11,C[C@H](Nc1nc(O)c2cc(Cl)ccc2n1)C1CCCCC1,43.6
12,CC(C)C(C)Nc1nc(O)c2cc(Cl)ccc2n1 (configuration not stated),61.9
13,C[C@H](Nc1nc(O)c2cc(Cl)ccc2n1)c1ccccc1,76.9
14,CC(N/C(=N\C#N)Nc1ccncc1)C(C)(C)C (configuration not stated) [PINACIDIL ANHYDROUS],96

# Species on record: Rattus norvegicus
# Test: Percentage residual insulin secretion at 1 uM dose from pancreatic islets incubated in the presence of 16.7 mM glucose
# Type: functional
# In short: as §3
row,Compound,Secretion [%]
1,CC(C)C(C)Nc1nc(O)c2cc(I)ccc2n1 (configuration not stated),94.7
2,CC(C)C(C)NC1=NS(=O)(=O)c2cnccc2N1 (configuration not stated),70.5
3,CCC(C)Nc1nc(O)c2cc(I)ccc2n1 (configuration not stated),94.9
4,CC(C)Nc1nc(O)c2cc(Cl)ccc2n1,80.7
5,CC1=Nc2ccc(Cl)cc2S(=O)(=O)N1 [DIAZOXIDE],78.9
6,CC(C)Nc1nc(O)c2cc(I)ccc2n1,93.7
7,CCC(C)Nc1nc(O)c2cc(Cl)ccc2n1 (configuration not stated),84.9
8,CC(C)C(C)Nc1nc(O)c2cc(Cl)ccc2n1 (configuration not stated),81.3
9,CC(N/C(=N\C#N)Nc1ccncc1)C(C)(C)C (configuration not stated) [PINACIDIL ANHYDROUS],97.8

# Species on record: Rattus norvegicus
# Test: Myorelaxant activity in rat aorta in the presence 80 mM KCL.
# Type: functional
# In short: as §2
row,Compound,pIC50
1,C[C@@H](Nc1nc(O)c2cc(Cl)ccc2n1)C1CCCCC1,4.74
2,CC(C)Nc1nc(O)c2cc(Cl)ccc2n1,4.46
3,CC1=Nc2ccc(Cl)cc2S(=O)(=O)N1 [DIAZOXIDE],< 3.52
4,CC(C)Nc1nc(O)c2cc(I)ccc2n1,4.43
5,CC(N/C(=N\C#N)Nc1ccncc1)C(C)(C)C (configuration not stated) [PINACIDIL ANHYDROUS],4.80
